Reference: ChEMBL document CHEMBL3856249 (J Med Chem, 2016)

Legend:
[1] = Metabolic stability in human liver microsomes assessed as compound metabolized at 5 uM measured after 15 mins; format: ADME; conditions: read-out: Drug metabolism
Procedure, shortened: (§1)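 Human or rat liver microsomes incubated with compound at 5 μM for 15 min; read-out is % of parent metabolized; means of at least two experiments.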

[2] = Metabolic stability in rat liver microsomes assessed as compound metabolized at 5 uM measured after 15 mins; format: ADME; conditions: read-out: Drug metabolism; procedure, shortened: as §1
[3] = Tmax in Beagle dog at 1 mg/kg, iv or 5 mg/kg, po; format: ADME, organism-based, Canis lupus familiaris; conditions: in vivo
Procedure, shortened: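 Male Beagle dogs given 5 mg/kg orally and 1 mg/kg intravenously, formulated in 20% HP-β-CD + HCl solution at pH 4. Tmax reported as mean ± SD of three animals.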

[4] = Oral bioavailability in Beagle dog at 5 mg/kg; format: ADME, organism-based, Canis lupus familiaris; conditions: in vivo
Procedure, shortened: (§2)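 Male Beagle dogs, 1 mg/kg i.v. and 5 mg/kg p.o., vehicle 20% HP-β-CD + HCl solution at pH 4; values are individual animals (two dogs) or mean of three animals ± SD.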

[5] = Clearance in Sprague-Dawley rat at […], iv or 10 mg/kg, po; format: ADME, organism-based; conditions: in vivo
[6] = Ratio of drug level in brain to plasma of Swiss mouse at 10 mg/kg, sc measured after 1 hr; format: ADME, organism-based; conditions: brain and plasma, read-out: BPR
Procedure, shortened: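 Swiss mice, single 10 mg/kg s.c. dose in 20% HP-β-CD + HCl solution at pH 4; brain/plasma ratio taken 1 h post-dose.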

[7] = AUC (0 to infinity) in Beagle dog at 1 mg/kg, iv or 5 mg/kg, po; format: ADME, organism-based, Canis lupus familiaris; conditions: in vivo; procedure, shortened: as §2
[8] = Apparent permeability across apical to basolateral side over basolateral to apical side in pig LLC-PK1 cells at 1 uM measured after 120 mins; format: ADME, cell-based, Sus scrofa
[9] = Half life in Beagle dog at 1 mg/kg, iv or 5 mg/kg, po; format: ADME, organism-based, Canis lupus familiaris; conditions: in vivo; procedure, shortened: as §2
[10] = Cmax in Beagle dog at 1 mg/kg, iv or 5 mg/kg, po; format: ADME, organism-based, Canis lupus familiaris; conditions: in vivo; procedure, shortened: as §2
[11] = Lipophilicity, log P of the compound; format: physicochemical; conditions: octanol/water
[12] = AUC (0 to infinity) in Sprague-Dawley rat at […], iv or 10 mg/kg, po; format: ADME, organism-based; conditions: in vivo
[13] = Clearance in Beagle dog at 1 mg/kg, iv or 5 mg/kg, po; format: ADME, organism-based, Canis lupus familiaris; conditions: in vivo; procedure, shortened: as §2
[14] = Elimination half life in Sprague-Dawley rat at […], iv or 10 mg/kg, po; format: ADME, organism-based; conditions: in vivo, read-out: beta t1/2 (converted)
[15] = Dissociation constant, pKa of the compound; format: physicochemical
[16] = Tmax in Sprague-Dawley rat at […], iv or 10 mg/kg, po; format: ADME, organism-based; conditions: in vivo
[17] = Oral bioavailability in Sprague-Dawley rat at 10 mg/kg; format: ADME, organism-based; conditions: in vivo
[18] = Cmax in Sprague-Dawley rat at […], iv or 10 mg/kg, po; format: ADME, organism-based; conditions: in vivo

Row | Compound | metabolised at […], 5 µM [1] [%] | metabolised at […], 5 µM [2] [%] | also measured
1 | Fc1ccccc1C1CCN(Cc2ccn3c(CC4CC4)nnc3c2C(F)(F)F)CC1 | 8 | 85 | 
2 | FC(F)(F)c1c(CN2CCC(c3ccccc3Cl)CC2)ccn2c(CC3CC3)nnc12 | 13 | 90 | 
3 | Fc1ccc(N2CCCN(Cc3ccn4c(CC5CC5)nnc4c3C(F)(F)F)CC2)c(F)c1 | 91 | 99 | 
4 | Fc1ccc(COC2CCN(Cc3ccn4c(CC5CC5)nnc4c3C(F)(F)F)CC2)c(F)c1 | 67 | 96 | 
5 | CC1(c2ccccc2)CCCN(Cc2ccn3c(CC4CC4)nnc3c2C(F)(F)F)C1 (centres undefined) | 97 | 99 | 
6 | Fc1ccc(C2CCN(Cc3ccn4c(CC5CC5)nnc4c3C(F)(F)F)CC2)c(F)c1 | 6 | 9 | 
7 | Fc1ccc(OC2CCN(Cc3ccn4c(CC5CC5)nnc4c3C(F)(F)F)CC2)c(F)c1 | 25 | 57 | 
8 | FC(F)(F)c1c(N2CCC(c3ccccc3)CC2)ccn2c(CC3CC3)nnc12 |  | 25 | Tmax [3]: 30 min; bioavailability [4]: 18 to 33%; clearance [5]: 31 to 37 mL/min/kg; Kp at 1 h [6]: 1.4; AUC(0-inf) [7]: 531 to 957 ng·h/mL; Papp at 2 h, 1 µM [8]: 12 ×10⁻⁶ cm/s; half-life [9]: 66 to 108 min; Cmax [10]: 218 to 472 ng/mL; logP [11]: 4.4
9 | FC(F)(F)c1c(CN2CCCC(c3ccccc3)C2)ccn2c(CC3CC3)nnc12 (centres undefined) | 51 | 98 | 
10 | COC1(c2ccccc2)CCN(Cc2ccn3c(CC4CC4)nnc3c2C(F)(F)F)CC1 | 69 | 98 | 
11 | Fc1ccc(N2CCN(Cc3ccn4c(CC5CC5)nnc4c3C(F)(F)F)CC2)c(F)c1 | 7 | 29 | AUC(0-inf) [12]: 11300 ng·h/mL; Tmax [3]: 30 min; bioavailability [4]: 18 to 44%; clearance [13]: 4 to 6 mL/min/kg; clearance [5]: 16 mL/min/kg; Kp at 1 h [6]: 2.1; half-life [14]: 180 min; AUC(0-inf) [7]: 3960 to 9860 ng·h/mL; Papp at 2 h, 1 µM [8]: 22 ×10⁻⁶ cm/s; half-life [9]: 420 to 540 min; Cmax [10]: 459 to 1400 ng/mL; pKa [15]: 5; logP [11]: 4.2; Tmax [16]: 300 min; bioavailability [17]: 100%; Cmax [18]: 980 ng/mL
12 | Fc1ccc([C@H]2CC[C@@H](NCc3ccn4c(CC5CC5)nnc4c3C(F)(F)F)CC2)c(F)c1 | 81 | 84 | 
13 | Fc1cccc(F)c1C1CCN(Cc2ccn3c(CC4CC4)nnc3c2C(F)(F)F)CC1 | 5 | 75 | 
14 | FC(F)(F)c1c(CN2CCN(c3ccc(Cl)cc3Cl)CC2)ccn2c(CC3CC3)nnc12 | 1 | 9 | 
15 | Fc1cccc(F)c1N1CCN(Cc2ccn3c(CC4CC4)nnc3c2C(F)(F)F)CC1 | 55 | 99 | 
16 | CCCCn1ccc(N2CCC(c3ccccc3)CC2)c(Cl)c1=O [JNJ-40411813] | 23 | 53 | Tmax [3]: 30 min; bioavailability [4]: 20%; Kp at 1 h [6]: 1; Cmax [10]: 373 ng/mL; pKa [15]: < 2; logP [11]: 4.6; Tmax [16]: 30 min
17 | FC(F)(F)c1c(CN2CCC(F)(c3ccccc3)CC2)ccn2c(CC3CC3)nnc12 | 24 | 78 | 
18 | FC(F)(F)c1c(CN2CCC(c3ccccc3)(C(F)(F)F)CC2)ccn2c(CC3CC3)nnc12 | 35 | 98 | 
19 | Fc1ccc([C@H]2CC[C@H](NCc3ccn4c(CC5CC5)nnc4c3C(F)(F)F)CC2)c(F)c1 | 33 | 34 | 
